Laboratory results as given in ChEMBL document CHEMBL1144988, “Stereoselective preparation of N-[(R,R)-(E)-1-(3,4-dichlorobenzyl)-3- (2-oxoazepan-3-yl)carbamoyl]allyl-N-methyl-3,5-bis(trifluoromethyl)benzamide, a potent and orally active dual neurokinin NK(1)/NK(2) receptor antagonist” (J Med Chem, 2003).
Several values for one entry are separate records, joined by “and”; a condition that tells them apart may be missing. Equal values may be shown once.

Tests used:
[1] = target: T1, Substance-K receptor (Cavia porcellus, UniProt Q64077); experiment: In vitro relative antagonist potency towards guinea pig Tachykinin receptor 2; format: functional; settings: read-out: pA2 (converted)
T1 sequence (Q64077 whole entry): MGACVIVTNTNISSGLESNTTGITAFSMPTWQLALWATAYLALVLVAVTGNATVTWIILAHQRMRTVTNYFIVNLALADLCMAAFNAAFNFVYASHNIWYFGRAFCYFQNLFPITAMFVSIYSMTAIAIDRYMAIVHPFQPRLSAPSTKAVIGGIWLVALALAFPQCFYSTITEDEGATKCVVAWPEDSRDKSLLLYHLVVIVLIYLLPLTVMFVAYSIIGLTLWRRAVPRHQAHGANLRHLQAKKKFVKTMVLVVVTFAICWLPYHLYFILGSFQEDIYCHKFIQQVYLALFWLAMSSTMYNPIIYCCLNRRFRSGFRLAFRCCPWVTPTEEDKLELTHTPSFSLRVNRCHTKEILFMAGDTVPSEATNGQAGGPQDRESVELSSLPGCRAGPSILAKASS

[2] = target: Substance-P receptor (Cavia porcellus, UniProt P30547); experiment: In vitro relative antagonist potency towards guinea pig Tachykinin receptor 1; format: functional; settings: read-out: pA2 (converted)
[3] = Half life period in guinea pig when given at a dose of 3 mg/kg intravenously; format: ADME, organism-based, Cavia porcellus; set-up: dose 3 mg/kg, route intravenous; settings: in vivo, iv
Summary of the method: (§1)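 Guinea pigs given 3 mg/kg iv via the jugular vein (n = 6) in a cremophor formulation, with cannulas flushed with heparinized saline. Blood was sampled at 5, 30, 60, 120, 240, 360, 720 and 1440 min. The read-outs were terminal elimination half-life and AUC0–24h.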

[4] = tested on: Saimiri sciureus; experiment: In vivo Effective peroral dose which inhibits Beta-ala8-Neurokinin A induced bronchoconstriction (airways resistance) in squirrel monkey; settings: in Primates, po
[5] = Area Under the concentration-time curve from zero time to 24 hr in guinea pig when given at a dose of 3 mg/kg intravenously; format: ADME, organism-based, Cavia porcellus; set-up: time < 24 hr, dose 3 mg/kg, route intravenous; settings: in vivo, iv; summary of the method: as §1
[6] = Bioavailability in guinea pig (dose 10 mg/kg p.o.); format: ADME, organism-based, Cavia porcellus; settings: in vivo, po
Summary of the method: (§2)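 Guinea pigs given a single oral dose of 10 mg/kg (n = 7) as a microemulsion (2% DMSO/20% Sandimmon placebo/78% saline) or as a cremophor/2% DMSO formulation. Food was withdrawn up to 18 h predose, and animals carried heparin-flushed cannulas. Blood was sampled at 60, 120, 240, 360, 480, 720 and 1440 min. The read-outs were t1/2, Cmax, AUC0–24h and bioavailability.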

[7] = Area Under the concentration-time curve from zero time to 24 hr in guinea pig when given at a dose of 10 mg/kg perorally (Microemulsion); format: ADME, organism-based, Cavia porcellus; set-up: time < 24 hr, dose 10 mg/kg, route oral; settings: in vivo, po; summary of the method: as §2
[8] = Area Under the concentration-time curve from zero time to 24 hr in guinea pig when given at a dose of 10 mg/kg perorally (cremophor); format: ADME, organism-based, Cavia porcellus; set-up: time < 24 hr, dose 10 mg/kg, route oral; settings: in vivo, po; summary of the method: as §2
[9] = target: Substance-P receptor (Homo sapiens, UniProt P25103); experiment: In vitro binding affinity towards Human Tachykinin receptor 1
Summary of the method: (§3)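 Membranes from CHO cells expressing cloned human NK1 receptor, incubated with 3H-[Sar9,Met(O2)11]SP (0.5 nM final) in 20 mM HEPES, 1 mM MnCl2, pH 7.4, for 60 min at 28 °C. Nonspecific binding was defined with Sar9SP. Bound radioactivity was collected by filtration, washed with ice-cold 50 mM Tris pH 7.4, then counted by scintillation.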

[10] = tested on: Cavia porcellus; experiment: (§4) Plasma concentration in Blood of guinea pig when given at a dose of 10 mg/kg perorally; format: ADME, organism-based; set-up: dose 10 mg/kg, route oral; settings: in vivo, po; summary of the method: as §2
[11] = as §4; format: ADME, organism-based, Cavia porcellus; set-up: dose 10 mg/kg, route oral; settings: plasma, po; summary of the method: as §2
[12] = tested on: Cavia porcellus; experiment: (§5) Half life period in guinea pig when given at a dose of 10 mg/kg perorally; format: ADME, organism-based; set-up: dose 10 mg/kg, route oral; settings: in vivo, po; summary of the method: as §2
[13] = as §5; format: ADME, organism-based, Cavia porcellus; set-up: dose 10 mg/kg, route oral; settings: in vivo, po; summary of the method: as §2
[14] = target: T2, Substance-K receptor (Homo sapiens, UniProt P21452); experiment: In vitro binding affinity towards Human Tachykinin receptor 2
T2 sequence (P21452 whole entry): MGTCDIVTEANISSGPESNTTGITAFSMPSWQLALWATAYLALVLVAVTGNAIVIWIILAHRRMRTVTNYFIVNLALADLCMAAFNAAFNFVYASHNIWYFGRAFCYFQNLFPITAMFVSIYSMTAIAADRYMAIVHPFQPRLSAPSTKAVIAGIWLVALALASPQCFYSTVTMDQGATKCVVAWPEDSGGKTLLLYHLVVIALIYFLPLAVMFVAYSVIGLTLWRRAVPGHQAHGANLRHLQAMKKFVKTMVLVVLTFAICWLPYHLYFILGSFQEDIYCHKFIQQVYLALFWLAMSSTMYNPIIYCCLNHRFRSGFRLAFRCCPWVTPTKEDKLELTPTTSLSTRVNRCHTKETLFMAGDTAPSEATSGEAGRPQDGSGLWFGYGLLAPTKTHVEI
Summary of the method: as §3, with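 “NK2” for “NK1”, “125I-neurokinin A (1.4” for “3H-[Sar9,Met(O2)11]SP (0.5”, “NKA.” for “Sar9SP.”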

[15] = tested on: Saimiri sciureus; experiment: In vivo Effective peroral dose which inhibits Beta-ala8-Neurokinin A induced bronchoconstriction (dynamic compliance) in squirrel monkey; settings: in Primates, po

Sequence of Substance-P receptor (Homo sapiens, UniProt P25103) (P25103 whole entry): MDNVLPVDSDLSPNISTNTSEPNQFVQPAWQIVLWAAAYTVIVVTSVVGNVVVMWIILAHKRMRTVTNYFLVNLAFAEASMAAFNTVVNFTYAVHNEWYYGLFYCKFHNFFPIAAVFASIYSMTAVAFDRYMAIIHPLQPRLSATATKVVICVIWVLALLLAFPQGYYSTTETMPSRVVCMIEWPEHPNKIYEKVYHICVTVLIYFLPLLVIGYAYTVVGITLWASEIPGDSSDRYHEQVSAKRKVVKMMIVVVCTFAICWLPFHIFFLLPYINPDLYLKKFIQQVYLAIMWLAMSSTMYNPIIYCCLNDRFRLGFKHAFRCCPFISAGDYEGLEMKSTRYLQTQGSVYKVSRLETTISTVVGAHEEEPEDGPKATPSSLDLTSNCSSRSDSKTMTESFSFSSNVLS
Sequence of Substance-P receptor (Cavia porcellus, UniProt P30547) (P30547 whole entry): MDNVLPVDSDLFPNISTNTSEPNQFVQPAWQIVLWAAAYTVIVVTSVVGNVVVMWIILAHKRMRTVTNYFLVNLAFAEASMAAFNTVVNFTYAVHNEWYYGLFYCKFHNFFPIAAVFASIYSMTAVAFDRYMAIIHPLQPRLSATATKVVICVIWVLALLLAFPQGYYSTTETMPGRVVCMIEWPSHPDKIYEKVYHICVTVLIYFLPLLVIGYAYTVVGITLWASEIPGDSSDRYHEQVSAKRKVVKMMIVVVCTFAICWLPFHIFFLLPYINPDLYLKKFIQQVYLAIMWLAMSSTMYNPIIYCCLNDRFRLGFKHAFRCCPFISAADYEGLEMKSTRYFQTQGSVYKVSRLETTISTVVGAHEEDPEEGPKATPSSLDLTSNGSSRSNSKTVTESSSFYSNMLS

For `CN(C(=O)c1cc(C(F)(F)F)cc(C(F)(F)F)c1)[C@@H](/C=C/C(=O)N[C@@H]1CCCCNC1=O)Cc1ccc(Cl)c(Cl)c1` [DNK333], the Kb [1] was 53.7 nM, the Kb [2] was 11.7 nM and the half-life [3] was 4.2 h. The ED50 [4] was 1 mg/kg, the AUC at 24 h [5] was 4690 ng·h/mL and the F [6] was 41% and 17.4%. The AUC at 24 h [7] was 6380 ng·h/mL, the AUC at 24 h [8] was 2710 ng·h/mL and the Ki [9] was 4.17 nM. It also gave a Cmax [10] of 415 ng/mL, a Cmax [11] of 600 ng/mL and a T1/2 [12] of 5.4 h. The half-life [13] was 3.8 h, the Ki [14] was 9.55 nM and the ED50 [15] was 2.8 mg/kg.
Compound `CN(C(=O)c1cc(C(F)(F)F)cc(C(F)(F)F)c1)[C@H](/C=C/C(=O)N[C@@H]1CCCCNC1=O)Cc1ccc(Cl)c(Cl)c1` has a Ki [9] of 0.832 nM and a Ki [14] of 457 nM.
`CN(C(=O)c1cc(C(F)(F)F)cc(C(F)(F)F)c1)[C@H](/C=C/C(=O)N[C@H]1CCCCNC1=O)Cc1ccc(Cl)c(Cl)c1` showed a Ki [9] of 18.2 nM and a Ki [14] of 182 nM.
`CN(C(=O)c1cc(C(F)(F)F)cc(C(F)(F)F)c1)[C@@H](/C=C/C(=O)N[C@H]1CCCCNC1=O)Cc1ccc(Cl)c(Cl)c1` showed a Ki [9] of 8.71 nM and a Ki [14] of 102 nM.
